The source made the active and inactive calls. The calls are words filed in the database; no cut-off is given here.
Columns and labels:
[1] = species on record: Rattus norvegicus; assay: Positive allosteric modulation of AMPA receptor in rat embryonic hippocampal neurons assessed as concentration required to double glutamate-induced steady-state current by patch clamp electrophysiology assay; details: Hippocampus
[2] = species on record: Rattus norvegicus; assay: Positive allosteric modulation of AMPA receptor in rat hippocampal slices assessed as increase of fEPSP-induced current amplitude at 3 uM; format: tissue-based; details: Hippocampus
In short: (§1)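 Field recordings in in vitro hippocampal slices. Result is the percent rise in fEPSP amplitude, measured at the stated compound concentration.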

[3] = Displacement of [3H]-AMPAKINE from AMPA receptor in rat forebrain cell membranes; design: species or system Membrane
[4] = species on record: Rattus norvegicus; assay: Positive allosteric modulation of AMPA receptor in rat hippocampal slices assessed as increase of fEPSP-induced current amplitude at 10 uM; format: tissue-based; details: Hippocampus; in short: as §1
[5] = species on record: Rattus norvegicus; assay: Positive allosteric modulation of AMPA receptor in rat hippocampal slices assessed as increase of fEPSP-induced current amplitude at 1 uM; format: tissue-based; details: Hippocampus; in short: as §1
[6] = species on record: Rattus norvegicus; assay: Positive allosteric modulation of AMPA receptor in rat hippocampal slices assessed as increase of fEPSP-induced current amplitude at 0.3 uM; format: tissue-based; details: Hippocampus; in short: as §1
[7] = species on record: Rattus norvegicus; assay: Ratio of compound to CX614 for AMPA receptor in rat embryonic hippocampal neurons assessed as concentration required to double glutamate-induced steady-state current; details: Hippocampus
[8] = species on record: Rattus norvegicus; assay: Positive allosteric modulation of AMPA receptor in rat hippocampal slices assessed as increase of fEPSP-induced current amplitude at 30 uM; format: tissue-based; details: Hippocampus; in short: as §1

| SMILES | CD [1] | Activity [2] | Ki [3] | other results |
| --- | --- | --- | --- | --- |
| CS(=O)(=O)NCCN1COc2cc3c(cc2C1=O)OC1CCCN1C3=O (configuration not stated) | 0.33 µM | 10% | 8.4 µM | – |
| O=C1c2cc3c(cc2OCN1CCc1cccc(F)c1)C(=O)N1CCCC1O3 (configuration not stated) | 0.011 µM | 16% | 0.5 µM | – |
| N#CCN1COc2cc3c(cc2C1=O)OC1CCCN1C3=O (configuration not stated) | 0.5 µM | – | 17 µM | Activity [4]: 10% |
| [N-]=[N+]=NCCN1COc2cc3c(cc2C1=O)OC1CCCN1C3=O (configuration not stated) | 0.08 µM | 16% | 5.9 µM | – |
| O=C1c2cc3c(cc2OCN1CCc1ccon1)C(=O)N1CCCC1O3 (configuration not stated) | 0.4 µM | 4% | 41 µM | – |
| CN(CCN1COc2cc3c(cc2C1=O)OC1CCCN1C3=O)S(C)(=O)=O (configuration not stated) | 0.38 µM | – | 31 µM | Activity [4]: 8% |
| O=C1c2cc3c(cc2OCN1CCn1cc(Cl)cn1)C(=O)N1CCCC1O3 (configuration not stated) | 0.0037 µM | – | 0.33 µM | Activity [5]: 23% |
| O=C1c2cc3c(cc2OCN1CCc1ccsc1)C(=O)N1CCCC1O3 (configuration not stated) | 0.02 µM | 15% | 0.27 µM | – |
| O=C1c2cc3c(cc2OCN1CCc1ccccc1F)C(=O)N1CCCC1O3 (configuration not stated) | 5.4 µM | – | 36 µM | – |
| O=C1c2cc3c(cc2OCN1CCCc1ccccc1)C(=O)N1CCCC1O3 (configuration not stated) | 3.6 µM | – | – | – |
| O=C1c2cc3c(cc2OCN1CCc1cccc(OC(F)(F)F)c1)C(=O)N1CCCC1O3 (configuration not stated) | 3 µM | – | 13 µM | – |
| O=C1c2cc3c(cc2OCN1CCc1cccs1)C(=O)N1CCCC1O3 (configuration not stated) | 0.032 µM | – | 2 µM | – |
| O=C1c2cc3c(cc2OCN1CCc1ccccc1Cl)C(=O)N1CCCC1O3 (configuration not stated) | 7.1 µM | – | – | – |
| O=C1c2cc3c(cc2OCN1CCn1cnc([N+](=O)[O-])c1)C(=O)N1CCCC1O3 (configuration not stated) | 0.0007 µM | – | 0.06 µM | Activity [6]: 19%; Ratio [7]: 3000 |
| N#CSCCN1COc2cc3c(cc2C1=O)OC1CCCN1C3=O (configuration not stated) | 0.06 µM | 7% | 1 µM | – |
| NC(=O)CCN1COc2cc3c(cc2C1=O)OC1CCCN1C3=O (configuration not stated) | 1.1 µM | – | 51 µM | Activity [8]: 6% |
| O=C1c2cc3c(cc2OCN1CCn1ccnn1)C(=O)N1CCCC1O3 (configuration not stated) | 0.16 µM | – | 5.1 µM | Activity [5]: 8% |
| N#CCCCN1COc2cc3c(cc2C1=O)OC1CCCN1C3=O (configuration not stated) | 0.05 µM | 11% | 6.8 µM | – |
| O=C1c2cc3c(cc2OCN1CCn1cnc([N+](=O)[O-])n1)C(=O)N1CCCC1O3 (configuration not stated) | 0.01 µM | 14% | 4.2 µM | – |
| O=C1c2cc3c(cc2OCN1CCn1cncn1)C(=O)N1CCCC1O3 (configuration not stated) | 0.063 µM | 31% | 2.1 µM | – |

| SMILES | CD [1] | Activity [2] | Ki [3] | other results |
| --- | --- | --- | --- | --- |
| O=C1c2cc3c(cc2OCN1CCc1c[nH]cn1)C(=O)N1CCCC1O3 (configuration not stated) | 5.1 µM | – | 225 µM | – |
| C[S+]([O-])CCN1COc2cc3c(cc2C1=O)OC1CCCN1C3=O (configuration not stated) | 0.11 µM | 14% | 13 µM | – |
| N#Cc1cccc(CCN2COc3cc4c(cc3C2=O)OC2CCCN2C4=O)c1 (configuration not stated) | 0.027 µM | 16% | 3 µM | – |
| N#Cc1ccn(CCN2COc3cc4c(cc3C2=O)OC2CCCN2C4=O)n1 (configuration not stated) | 0.1 µM | 10% | 18 µM | – |
| COc1cccc(CCN2COc3cc4c(cc3C2=O)OC2CCCN2C4=O)c1 (configuration not stated) | 14 µM | – | 69 µM | – |
| O=C1c2cc3c(cc2OCN1CCc1cccc(C(F)(F)F)c1)C(=O)N1CCCC1O3 (configuration not stated) | 0.2 µM | – | 2.5 µM | Activity [8]: 1% |
| O=C1c2cc3c(cc2OCN1CCc1ccc(Cl)cc1)C(=O)N1CCCC1O3 (configuration not stated) | > 40 µM | – | – | – |
| O=C1c2cc3c(cc2OCN1CCn1cc(Br)cn1)C(=O)N1CCCC1O3 (configuration not stated) | 0.02 µM | 32% | 2.5 µM | – |
| O=C1c2cc3c(cc2OCN1CCn1nccn1)C(=O)N1CCCC1O3 (configuration not stated) | 0.8 µM | 7% | 62 µM | – |
| Cc1nccn1CCN1COc2cc3c(cc2C1=O)OC1CCCN1C3=O (configuration not stated) | 1.8 µM | – | 227 µM | – |
| N#CCCN1COc2cc3c(cc2C1=O)OC1CCCN1C3=O (configuration not stated) | 0.6 µM | – | 11 µM | Activity [4]: 19% |
| O=C1c2cc3c(cc2OCN1CCc1cccc([N+](=O)[O-])c1)C(=O)N1CCCC1O3 (configuration not stated) | 0.015 µM | 8% | 3.6 µM | – |
| C[C@H]1CN2C(=O)c3cc4c(cc3O[C@@H]2O1)OCO4 | 2 µM | – | – | – |
| O=C1c2cc3c(cc2OCN1CCc1cc(F)cc(F)c1)C(=O)N1CCCC1O3 (configuration not stated) | 0.005 µM | 16% | 0.3 µM | Ratio [7]: 460 |
| O=C1c2cc3c(cc2OCN1CCn1cc([N+](=O)[O-])cn1)C(=O)N1CCCC1O3 (configuration not stated) | 0.0065 µM | – | 0.24 µM | Activity [5]: 29% |
| N#CCCCCN1COc2cc3c(cc2C1=O)OC1CCCN1C3=O (configuration not stated) | 0.11 µM | – | 4.5 µM | Activity [4]: 22% |
| COCCN1COc2cc3c(cc2C1=O)OC1CCCN1C3=O (configuration not stated) | 1.2 µM | – | 41 µM | Activity [4]: 14% |
| O=C1c2cc3c(cc2OCN1CCc1ccccn1)C(=O)N1CCCC1O3 (configuration not stated) | 0.6 µM | – | 130 µM | Activity [8]: 15% |
| O=C1c2cc3c(cc2OCN1CCc1ccccc1)C(=O)N1CCCC1O3 (configuration not stated) | 0.25 µM | 3% | 7.9 µM | Activity [8]: 19% |
| CS(=O)(=O)CCN1COc2cc3c(cc2C1=O)OC1CCCN1C3=O (configuration not stated) | 0.32 µM | 6% | 20 µM | – |

| SMILES | CD [1] | Activity [2] | Ki [3] | other results |
| --- | --- | --- | --- | --- |
| O=C1c2cc3c(cc2OCN1CCc1cccc(Cl)c1)C(=O)N1CCCC1O3 (configuration not stated) | 0.02 µM | – | 1.8 µM | Activity [8]: 7% |
| O=C1c2cc3c(cc2OC2CCCN12)OCCO3 (configuration not stated) | 2.3 µM | – | – | – |
| C[C@@H]1CN2C(=O)c3cc4c(cc3O[C@H]2O1)OCO4 | 200 µM | – | – | – |
| CSCCN1COc2cc3c(cc2C1=O)OC1CCCN1C3=O (configuration not stated) | 0.29 µM | 12% | 17 µM | – |
| O=C1c2cc3c(cc2OCN1CCc1cccnc1)C(=O)N1CCCC1O3 (configuration not stated) | 0.2 µM | 15% | 6.6 µM | – |
| O=C1c2cc3c(cc2OCN1CCc1cccc(Br)c1)C(=O)N1CCCC1O3 (configuration not stated) | 1.6 µM | – | 150 µM | – |
| NC(=S)c1cccc(CCN2COc3cc4c(cc3C2=O)OC2CCCN2C4=O)c1 (configuration not stated) | 0.4 µM | – | – | Activity [4]: 5% |
| N#Cc1ccnn1CCN1COc2cc3c(cc2C1=O)OC1CCCN1C3=O (configuration not stated) | 0.045 µM | 16% | 22 µM | – |
| O=C1c2cc3c(cc2OCN1CCO)C(=O)N1CCCC1O3 (configuration not stated) | 1.3 µM | – | 33 µM | – |
| O=C1c2cc3c(cc2OCN1CCc1ccc(F)cc1)C(=O)N1CCCC1O3 (configuration not stated) | 1.2 µM | – | – | Activity [8]: 6% |
| O=C1c2cc3c(cc2OCN1CCn1ccnc1)C(=O)N1CCCC1O3 (configuration not stated) | 0.05 µM | – | 6.6 µM | Activity [4]: 38% |
| CCN1COc2cc3c(cc2C1=O)OC1CCCN1C3=O (configuration not stated) | 0.2 µM | – | 20 µM | Activity [4]: 17% |
| O=C1c2cc3c(cc2OCN1CCn1cccn1)C(=O)N1CCCC1O3 (configuration not stated) | 0.064 µM | 15% | 5.1 µM | – |
| O=C1c2cc3c(cc2OCN1CCc1ccncc1)C(=O)N1CCCC1O3 (configuration not stated) | 0.24 µM | 3% | 43 µM | Activity [4]: 15% |
| N#Cc1cnn(CCN2COc3cc4c(cc3C2=O)OC2CCCN2C4=O)c1 (configuration not stated) | 0.04 µM | 29% | 1 µM | – |
| CN(CCCN1COc2cc3c(cc2C1=O)OC1CCCN1C3=O)S(C)(=O)=O (configuration not stated) | 0.33 µM | – | 34 µM | Activity [4]: 9% |
| NC(=O)c1cccc(CCN2COc3cc4c(cc3C2=O)OC2CCCN2C4=O)c1 (configuration not stated) | 5 µM | – | 620 µM | – |
| O=C1c2cc3c(cc2OCN1c1ccccc1)C(=O)N1CCCC1O3 (configuration not stated) | inactive | – | – | – |
| O=C1c2cc3c(cc2OCN1Cc1ccccc1)C(=O)N1CCCC1O3 (configuration not stated) | 6 µM | – | – | – |
| N#CNCCN1COc2cc3c(cc2C1=O)OC1CCCN1C3=O (configuration not stated) | 1.8 µM | – | 51 µM | Activity [4]: 2% |

From ChEMBL document CHEMBL1795275, “Substituted benzoxazinones as potent positive allosteric AMPA receptor modulators: part II” (Bioorg Med Chem Lett, 2011)
